Measurements as given in ChEMBL document CHEMBL1135937, “Further studies on conformationally constrained tricyclic tropane analogues and their uptake inhibition at monoamine transporter sites: synthesis of (Z)-9-(substituted arylmethylene)-7-azatricyclo[4.3.1.0(3,7)]decanes as a novel class of serotonin transporter inhibitors” (J Med Chem, 2002).

Legend:
[1] = target: Sodium-dependent serotonin transporter (Rattus norvegicus, UniProt P31652); experiment: Inhibition of high affinity re-uptake of [3H]5-HT (serotonin) into nerve ending synaptosomes; format: subcellular, Brain
Chain of Sodium-dependent serotonin transporter (P31652 whole entry): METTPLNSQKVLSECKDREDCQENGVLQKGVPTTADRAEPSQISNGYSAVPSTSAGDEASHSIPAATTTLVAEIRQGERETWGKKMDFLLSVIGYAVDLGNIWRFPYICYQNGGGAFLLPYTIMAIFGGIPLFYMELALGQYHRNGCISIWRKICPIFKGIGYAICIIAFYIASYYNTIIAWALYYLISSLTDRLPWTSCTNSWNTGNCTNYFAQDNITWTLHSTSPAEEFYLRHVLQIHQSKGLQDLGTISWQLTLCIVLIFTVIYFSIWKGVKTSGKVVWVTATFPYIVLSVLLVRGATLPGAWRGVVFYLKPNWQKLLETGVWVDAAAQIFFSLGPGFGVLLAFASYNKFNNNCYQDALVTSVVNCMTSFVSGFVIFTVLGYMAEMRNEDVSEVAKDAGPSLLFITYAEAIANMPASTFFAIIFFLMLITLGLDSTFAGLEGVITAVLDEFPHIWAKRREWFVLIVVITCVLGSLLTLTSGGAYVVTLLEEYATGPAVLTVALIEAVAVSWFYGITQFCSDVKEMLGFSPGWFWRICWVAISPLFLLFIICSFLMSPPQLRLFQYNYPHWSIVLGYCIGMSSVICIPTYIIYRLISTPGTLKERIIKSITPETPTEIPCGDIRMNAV
Summary of the method: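 Synaptosomes (P2) from rat midbrain in modified KRH buffer (pH 7.4, with nialamide), preincubated with drug for 30 min at 4 °C, then 15 min at 37 °C. [3H]5-HT (~5 nM final) uptake ran for 5 min, then filtration and scintillation counting. IC50 from six concentrations in triplicate; Ki by Cheng–Prusoff, 2–4 experiments.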

[2] = Uptake ratio Ki of dopamine relative to serotonin (5-HT) at monoamine transporter
[3] = target: Norepinephrine transporter (Rattus norvegicus, UniProt Q9WTR4); experiment: Ability to inhibit high affinity reuptake of [3H]-NE (Norepinephrine transporter) into nerve ending synaptosomes prepared from brain regions; format: subcellular
Chain of Norepinephrine transporter (Q9WTR4 whole entry): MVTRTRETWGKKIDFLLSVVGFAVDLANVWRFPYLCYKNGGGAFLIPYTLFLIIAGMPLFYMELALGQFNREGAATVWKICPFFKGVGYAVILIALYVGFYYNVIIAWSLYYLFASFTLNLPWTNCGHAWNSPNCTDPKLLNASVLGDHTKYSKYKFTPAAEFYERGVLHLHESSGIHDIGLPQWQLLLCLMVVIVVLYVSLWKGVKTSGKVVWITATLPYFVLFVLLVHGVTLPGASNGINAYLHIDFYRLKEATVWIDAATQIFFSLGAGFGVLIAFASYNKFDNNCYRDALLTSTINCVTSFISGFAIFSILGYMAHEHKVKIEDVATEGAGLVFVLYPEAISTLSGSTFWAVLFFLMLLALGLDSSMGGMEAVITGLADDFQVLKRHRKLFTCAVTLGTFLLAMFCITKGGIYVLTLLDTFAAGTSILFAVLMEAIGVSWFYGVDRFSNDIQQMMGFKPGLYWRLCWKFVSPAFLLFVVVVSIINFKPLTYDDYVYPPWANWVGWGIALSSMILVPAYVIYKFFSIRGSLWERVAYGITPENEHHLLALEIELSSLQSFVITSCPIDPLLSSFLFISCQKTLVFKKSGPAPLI

[4] = target: Sodium-dependent dopamine transporter (Rattus norvegicus, UniProt P23977); experiment: Ability to inhibit high affinity reuptake of [3H]DA from dopamine transporter into nerve endings synaptosomes; format: subcellular, Brain
Chain of Sodium-dependent dopamine transporter (P23977 whole entry): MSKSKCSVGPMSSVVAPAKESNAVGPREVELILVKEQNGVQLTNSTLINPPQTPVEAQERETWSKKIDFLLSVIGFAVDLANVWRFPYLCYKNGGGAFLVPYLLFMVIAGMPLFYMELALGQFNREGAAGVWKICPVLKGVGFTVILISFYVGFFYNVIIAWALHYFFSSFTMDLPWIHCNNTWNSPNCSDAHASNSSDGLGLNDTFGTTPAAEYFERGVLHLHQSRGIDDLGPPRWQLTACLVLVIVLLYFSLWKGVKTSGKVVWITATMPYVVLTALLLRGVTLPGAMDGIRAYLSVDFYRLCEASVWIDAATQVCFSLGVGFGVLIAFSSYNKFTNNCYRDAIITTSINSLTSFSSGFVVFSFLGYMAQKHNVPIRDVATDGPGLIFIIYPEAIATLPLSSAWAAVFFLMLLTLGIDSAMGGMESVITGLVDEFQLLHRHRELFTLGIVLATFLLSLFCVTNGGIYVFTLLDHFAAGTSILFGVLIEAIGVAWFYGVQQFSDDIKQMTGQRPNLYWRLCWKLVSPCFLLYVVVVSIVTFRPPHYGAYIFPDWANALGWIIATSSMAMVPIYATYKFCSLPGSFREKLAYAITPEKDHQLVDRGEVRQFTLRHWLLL
Summary of the method: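 Rat striatal P2 synaptosomes in modified KRH buffer (pH 7.4, with nialamide), preincubated with drug for 30 min at 4 °C, then 15 min at 37 °C. Uptake of [3H]DA (~5 nM final) ran for 5 min and was stopped by cold Na-free buffer and filtration. IC50 from six concentrations in triplicate; Ki by Cheng–Prusoff, 2–4 experiments.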

[5] = Uptake ratio Ki of norepinephrine relative to serotonin (5-HT) at monoamine transporter
[6] = Uptake ratio Ki of norepinephrine relative to dopamine at monoamine transporter

Row | Structure (SMILES) | Ki [1] | Ratio [2] | Ki [3] | Ki [4] | Ratio [5] | Ratio [6]
1 | COC(=O)C1C2CC3CCC1N3C/C2=C\c1ccc(OC)cc1 (stereo not drawn) | 56 nM | 55.9 | 187 nM | 3130 nM | 3.3 | 0.06
2 | COC(=O)C1C2CC3CCC1N3C/C2=C\c1ccc(C)c(C)c1 (stereo not drawn) | 10.1 nM |  | 659 nM |  | 65 | 
3 | O=C(OCC1C2CC3CCC1N3C/C2=C\c1ccc(Cl)c(Cl)c1)c1ccc2ccccc2c1 (stereo not drawn) | 9.3 nM | > 1070 | 5950 nM | > 10000 nM | 640 | < 0.6
4 | COC(=O)C1C2CC3CCC1N3C/C2=C\c1ccc(F)cc1 (stereo not drawn) | 335 nM | 19.7 | 584 nM | 6620 nM | 1.7 | 0.09
5 | COC(=O)C1C2CC3CCC1N3C/C2=C\c1ccc(/C=C2\CN3C4CCC3C(C(=O)OC)C2C4)cc1 (stereo not drawn) | 993 nM | 39.2 | 33400 nM | 38900 nM | 34 | 0.86
6 | O=C(Oc1ccccc1)C1C2CC3CCC1N3C/C2=C\c1ccc(Cl)c(Cl)c1 (stereo not drawn) | 48.3 nM | 91.9 | 2410 nM | 4440 nM | 49.9 | 0.54
7 | COC(=O)C1C2CC3CCC1N3C/C2=C\c1ccc2ccc3cccc4ccc1c2c34 (stereo not drawn) | 860 nM | 11.5 |  | 9920 nM |  | 
8 | COC(=O)C1C2CC3CCC1N3C/C2=C\c1ccc(Cl)cc1 (stereo not drawn) | 34.3 nM | 24.8 | 208 nM | 853 nM | 6 | 0.24
9 | O=C(CCCCCCCCCC(=O)OCC1C2CC3CCC1N3C/C2=C\c1ccc(Cl)c(Cl)c1)OCC1C2CC3CCC1N3C/C2=C\c1ccc(Cl)c(Cl)c1 (stereo not drawn) | 8.5 nM | > 1170 | > 10000 nM | > 10000 nM | > 1170 | 
10 | O=C(OCC1C2CC3CCC1N3C/C2=C\c1ccc(I)cc1)c1ccccc1 (stereo not drawn) |  | > 100000 | 8190 nM | > 10000 nM | 81900 | < 0.82
11 | COC(=O)C1C2CC3CCC1N3C/C2=C\c1ccc(C)c(Cl)c1 (stereo not drawn) | 6.4 nM | > 1560 | 198 nM | > 10000 nM | 31 | < 0.02
12 | COC(=O)C1C2CC3CCC1N3C/C2=C\c1ccc(F)c(F)c1 (stereo not drawn) | 101 nM | 73.7 | 394 nM | 7440 nM | 3.9 | 0.05
13 | COC(=O)C1C2CC3CCC1N3C/C2=C\c1cccc(Cl)c1 (stereo not drawn) | 53.6 nM | 145 | 231 nM | 7780 nM | 4.3 | 0.03
14 | O=C(OCC1C2CC3CCC1N3C/C2=C\c1ccc(Cl)c(Cl)c1)c1ccccc1 (stereo not drawn) | 3.1 nM | 4550 | 3070 nM | 14100 nM | 990 | 0.22
15 | COC(=O)C1C2CC3CCC1N3C/C2=C\c1ccc(I)cc1Cl (stereo not drawn) | 74 nM | 89.7 | 508 nM | 6640 nM | 6.9 | 0.08
16 | COC(=O)C1C2CC3CCC1N3C/C2=C\c1ccc(Br)c(Cl)c1 (stereo not drawn) | 2.3 nM | 2360 | 459 nM | 5420 nM | 200 | 0.08
17 | Cc1ccc(/C=C2\CN3C4CCC3C(COC(=O)c3ccccc3)C2C4)cc1Cl (stereo not drawn) | 2 nM | > 20000 | > 10000 nM | > 10000 nM | > 20000 | 
18 | COC(=O)C1C2CC3CCC1N3C/C2=C\c1cc(Cl)cc(Cl)c1 (stereo not drawn) | 437 nM | 12.8 | 4100 nM | 5600 nM | 9.4 | 0.73
19 | O=C(OCC1C2CC3CCC1N3C/C2=C\c1ccc(Br)cc1)c1ccccc1 (stereo not drawn) | 3.95 nM | 835 | 4470 nM | 3300 nM | 1130 | 1.35
20 | CC(=O)OCC1C2CC3CCC1N3C/C2=C\c1cccc(Cl)c1 (stereo not drawn) | 92.9 nM | 64.4 | 1180 nM | 5980 nM | 12.7 | 0.2
21 | CCC(=O)C1C2CC3CCC1N3C/C2=C\c1ccc(Cl)c(Cl)c1 (stereo not drawn) | 2.2 nM | 3110 | 651 nM | 6840 nM | 296 | 0.1
22 | COC(=O)C1C2CC3CCC1N3C/C2=C\c1cccc2ccccc12 (stereo not drawn) | 121 nM | 80.3 | 5370 nM | 9720 nM | 44 | 0.55
23 | O=C(OCC1C2CC3CCC1N3C/C2=C\c1ccc(I)c(Cl)c1)c1ccccc1 (stereo not drawn) |  | > 6e+06 | > 10000 nM | > 10000 nM | > 6e+06 | 

Row | Structure (SMILES) | Ki [1] | Ratio [2] | Ki [3] | Ki [4] | Ratio [5] | Ratio [6]
24 | CC(=O)OCC1C2CC3CCC1N3C/C2=C\c1ccc(Cl)c(Cl)c1 (stereo not drawn) | 1.6 nM | 1170 | 638 nM | 1870 nM | 399 | 0.34
25 | COC(=O)C1C2CC3CCC1N3C/C2=C\c1ccc(C(C)C)cc1 (stereo not drawn) | 10.2 nM |  | 1110 nM |  | 109 | 
26 | COC(=O)C1C2CC3CCC1N3C/C2=C\c1ccc(I)c(Cl)c1 (stereo not drawn) | 1.8 nM | 1740 | 272 nM | 3140 nM | 151 | 0.09
27 | COC(=O)C1C2CC3CCC1N3C/C2=C\c1ccccc1 (stereo not drawn) | 1140 nM | 0.42 | 53 nM | 481 nM | 0.05 | 0.11
28 | CNC(=O)C1C2CC3CCC1N3C/C2=C\c1ccc(Cl)c(Cl)c1 (stereo not drawn) | 29.8 nM | 127 | 417 nM | 3780 nM | 14 | 0.11
29 | CN(C)C(=O)C1C2CC3CCC1N3C/C2=C\c1ccc(Cl)c(Cl)c1 (stereo not drawn) | 28.9 nM | 231 | 2020 nM | 6680 nM | 69.9 | 0.3
30 | COC(=O)C1C2CC3CCC1N3C/C2=C\c1ccc(C(F)(F)F)cc1 (stereo not drawn) | 12.6 nM |  | 1830 nM |  | 145 | 
31 | COC(=O)C1C2CC3CCC1N3C/C2=C\c1cc2ccccc2c2ccccc12 (stereo not drawn) | 233 nM | 7 | 13000 nM | 1640 nM | 56 | 7.93
32 | COC(=O)C1C2CC3CCC1N3C/C2=C\c1ccc2ccccc2c1 (stereo not drawn) | 21 nM | 35 | 157 nM | 735 nM | 7.5 | 0.21
33 | COC(=O)C1C2CC3CCC1N3C/C2=C\c1ccc(Cl)c(Cl)c1 (stereo not drawn) | 20 nM | 96 | 1000 nM | 1920 nM | 50 | 0.52
34 | Clc1ccc(/C=C2\CN3C4CCC3C(COc3ccc(I)cc3)C2C4)cc1Cl (stereo not drawn) | 1170 nM | 11.7 | 2510 nM | 13700 nM | 2.1 | 0.18
35 | COC(=O)C1C2CC3CCC1N3C/C2=C\c1ccc(Br)cc1 (stereo not drawn) | 11 nM | 45 | 178 nM | 495 nM | 16 | 0.36
36 | O=C(OCC1C2CC3CCC1N3C/C2=C\c1ccc(Cl)c(Cl)c1)c1ccc(I)cc1 (stereo not drawn) | 48.7 nM | 363 | 8590 nM | 17700 nM | 176 | 0.48
37 | COC(=O)C1C2CC3CCC1N3C/C2=C\c1cccc(Cl)c1Cl (stereo not drawn) | 354 nM | 2.4 | 1210 nM | 850 nM | 3.4 | 1.42
38 | CC(=O)OCC1C2CC3CCC1N3C/C2=C\c1ccc2ccccc2c1 (stereo not drawn) | 4.4 nM | 148 | 672 nM | 652 nM | 153 | 1.03
39 | CC(C)OC(=O)C1C2CC3CCC1N3C/C2=C\c1ccc(Cl)c(Cl)c1 (stereo not drawn) | 85.7 nM | 15 | 325 nM | 1290 nM | 3.8 | 0.25
40 | O=C(OCC1C2CC3CCC1N3C/C2=C\c1cccc(Cl)c1)c1ccccc1 (stereo not drawn) | 11 nM | 367 | 6580 nM | 4040 nM | 598 | 1.63
41 | O=C(OCC1C2CC3CCC1N3C/C2=C\c1ccc2ccccc2c1)c1ccccc1 (stereo not drawn) | 0.1 nM | 55300 | 3220 nM | 5530 nM | 32200 | 0.58
42 | CON(C)C(=O)C1C2CC3CCC1N3C/C2=C\c1ccc(Cl)c(Cl)c1 (stereo not drawn) | 30.7 nM | 281 | 396 nM | 8620 nM | 12.9 | 0.05
43 | O=C(OCC1C2CC3CCC1N3C/C2=C\c1ccc(Br)c(Cl)c1)c1ccccc1 (stereo not drawn) | 3.2 nM | > 3120 | 3840 nM | > 10000 nM | 1200 | < 0.38
44 | COC(=O)C1C2CC3CCC1N3C/C2=C\c1ccc(C)cc1 (stereo not drawn) | 15 nM | 43.3 | 146 nM | 649 nM | 9.7 | 0.22
45 | Clc1ccc(/C=C2\CN3C4CCC3C(/C=C\c3ccccc3)C2C4)cc1Cl (stereo not drawn) | 245 nM | 8.6 | 2790 nM | 2110 nM | 11.4 | 1.32
